Results of several laboratories.
Lines come from different studies, so protocols differ.
MST1R: Macrophage-stimulating protein receptor (MST1R, Homo sapiens, UniProt Q04912)
MAPK14: Mitogen-activated protein kinase 14 (MAPK14, Homo sapiens, UniProt Q16539)
PDE3A: cGMP-inhibited 3',5'-cyclic phosphodiesterase 3A (PDE3A, Homo sapiens, UniProt Q14432)
LRRK2: Leucine-rich repeat serine/threonine-protein kinase 2 (LRRK2, Homo sapiens, UniProt Q5S007)

SMILES	target	test	IC50
C[C@@H]1Cc2ccccc2N1C(=O)NCCCCN(C)[C@@H]1Cc2cccc3[nH]c(=O)n(c23)C1	5-hydroxytryptamine receptor 1A (HTR1A, Homo sapiens, UniProt P08908)	ligand displacement, radioligand	35.8 nM
CNC(=O)c1cc2c(Oc3ccc(NC(=O)C4(C(=O)Nc5ccc(F)cc5)CC4)cc3)ccnc2cc1OC	MST1R	enzyme activity, inhibitor, radiometric	43 nM
COCCOCOc1ccc(C(=O)/C=C/c2ccc(C(=O)O)cc2)cc1C12CC3CC(CC(C3)C1)C2	Inhibitor of nuclear factor kappa-B kinase subunit beta (IKBKB, Homo sapiens, UniProt O14920)	enzyme activity, inhibitor, TR-FRET	16700 nM
CC(C)(C)n1nc(-c2cnc3cc(OC4CC4)ccc3c2)c(C(N)=O)c1N	MAPK14	cell-free assay	> 10000 nM
COc1cc2c(cc1OC)-c1c/c(=N\c3c(C)cc(C)cc3C)n(C)c(=O)n1CC2	PDE3A	enzyme activity, inhibitor, FP	0.067 nM
COc1ccc2c(Oc3ccc4c(C(=O)Nc5ccccc5N)cccc4c3)ccnc2c1	MST1R	enzyme activity, inhibitor	> 500 nM
N#C/C(=C\c1ccc(O)c(O)c1)C(=O)OC/C=C/c1ccccc1	LRRK2	enzyme activity, inhibitor, radiometric	619 nM
CN(C)CCC=C1c2ccccc2CCc2ccccc21	Estrogen receptor (ESR1, Homo sapiens, UniProt P03372)	reporter gene, antagonist	25400 nM
Cc1cnc(-c2ccc(-c3ccc(NC(=O)Nc4c(F)cc(F)cc4F)cc3F)c3c2C(=O)NC3)[nH]1	Serine/threonine-protein kinase PLK4 (PLK4, Homo sapiens, UniProt O00444)	enzyme activity, inhibitor	4.8 nM
CC(C)(C)n1nc(-c2ccc3nc(OC4CC4)ccc3c2)c(C(N)=O)c1N	Death-associated protein kinase 3 (DAPK3, Homo sapiens, UniProt O43293)	cell-free assay	> 10000 nM
CN1CCN(c2ccc(Nc3ncc4cc(C#N)c(=O)n(C5CCCC5)c4n3)cc2)CC1	Casein kinase I isoform epsilon (CSNK1E, Homo sapiens, UniProt P49674)	enzyme activity, inhibitor	5490 nM
O=c1ccc2cc(O)c(O)cc2o1	Leucine-rich repeat serine/threonine-protein kinase 2 (LRRK2, Homo sapiens, UniProt Q5S007, G2019S)	enzyme activity, inhibitor, radiometric	358 nM
CC1=CC[C@@H](C(C)(C)O)CC1	Urease subunit beta (ureB, Helicobacter pylori, UniProt P69996)	enzyme activity in cells, inhibitor, absorbance	9350 nM
CNc1nc(C)nc(N[C@H]2CCC[C@@H](C(=O)NCc3ccc(C#N)cc3C(F)(F)F)C2)n1	Bifunctional epoxide hydrolase 2 (Ephx2, Rattus norvegicus, UniProt P80299)	enzyme activity, inhibitor	2.9 nM
CSc1ccc(/C=C2/C(C)=C(CC(=O)O)c3cc(F)ccc32)cc1	PDE3A	enzyme activity, inhibitor	> 100000 nM
Cc1nccc2c1c(=O)n(C)c1cc(OC[C@@H](N)CC(C)C)c(C#N)cc21	Alpha-2C adrenergic receptor (ADRA2C, Homo sapiens, UniProt P18825)	cell-free assay	> 30000 nM
CC(Cc1ccc(O)c(O)c1)C(C)Cc1ccc(O)c(O)c1 (stereo not drawn)	LRRK2	enzyme activity, inhibitor, radiometric	456 nM
COc1ccc(C2=NN(C3CCCCCC3)C(=O)[C@@H]3CC=CC[C@H]23)cc1-c1ccc(C(N)=O)cc1 (relative stereo)	PDE3A	enzyme activity, inhibitor	7940 nM
Cc1cc(C)nc(NC(=S)N2CCN(c3ccncc3)CC2)c1	MAPK14	enzyme activity, inhibitor, ADP detection	100 nM
Cn1c(=O)c([N+](=O)[O-])c(Cl)c2ccccc21	Adenylate cyclase type 1 (Homo sapiens, UniProt Q08828)	cAMP	300 nM
CCN1CCN(c2c(Cl)cccc2NC(=O)c2ccc(Br)o2)CC1	MAPK14	enzyme activity, inhibitor	> 20000 nM
